Reference: ChEMBL document CHEMBL5104202, “Structure-Uptake Relationship Studies of Oxazolidinones in Gram-Negative ESKAPE Pathogens” (J Med Chem, 2022)
In brackets after ≈: the same amount, converted by molar mass.

Assays:
[1] = system: Pseudomonas aeruginosa; assay: Antibacterial activity against wild type Pseudomonas aeruginosa assessed as inhibition of bacterial growth; assay type: functional, organism-based
[2] = system: Staphylococcus aureus; assay: Antibacterial activity against Staphylococcus aureus ATCC 25923 incubated for 24 hrs by twofold serial dilution method; assay type: functional
Outline: (§1)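 MICs by twofold serial dilution in 96-well plates from 10 mM DMSO stocks. Cultures grown in the indicated media; for E. coli, A. baumannii and P. aeruginosa, inducers were 0.1% arabinose, 1% arabinose and 0.1 mM IPTG respectively.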

[3] = system: Acinetobacter baumannii; assay: Antibacterial activity against recombinant OM pore producing Acinetobacter baumannii assessed as inhibition of bacterial growth; assay type: functional, organism-based
[4] = system: Pseudomonas aeruginosa; assay: Antibacterial activity against recombinant OM pore producing Pseudomonas aeruginosa assessed as inhibition of bacterial growth; assay type: functional, organism-based
[5] = system: Pseudomonas aeruginosa; assay: Antibacterial activity against efflux pump lacking Pseudomonas aeruginosa assessed as inhibition of bacterial growth; assay type: functional, organism-based
[6] = system: Escherichia coli; assay: Antibacterial activity against efflux pump lacking/recombinant OM pore producing Escherichia coli assessed as inhibition of bacterial growth; assay type: functional, organism-based
[7] = system: Acinetobacter baumannii; assay: Antibacterial activity against efflux pump lacking/recombinant OM pore producing Acinetobacter baumannii incubated for 24 hrs by twofold serial dilution method; assay type: functional; outline: as §1
[8] = system: Pseudomonas aeruginosa; assay: Antibacterial activity against efflux pump lacking/recombinant OM pore producing Pseudomonas aeruginosa incubated for 24 hrs by twofold serial dilution method; assay type: functional; outline: as §1
[9] = system: Acinetobacter baumannii; assay: Antibacterial activity against efflux pump lacking/recombinant OM pore producing Acinetobacter baumannii assessed as inhibition of bacterial growth; assay type: functional, organism-based
[10] = system: Escherichia coli; assay: Antibacterial activity against efflux pump lacking/recombinant OM pore producing Escherichia coli incubated for 24 hrs by twofold serial dilution method; assay type: functional
Outline: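 E. coli efflux-knockout/hyperporinated strain grown in M9 medium with 50 mM MOPS (pH 7.2) and 0.2% xylose. OM pore induced with 0.1% arabinose. Compounds come from 10 mM DMSO stocks and are twofold serially diluted in 96-well plates.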

[11] = system: Escherichia coli; assay: Antibacterial activity against Escherichia coli SQ110 DTC incubated for 24 hrs by twofold serial dilution method; assay type: functional; outline: as §1
[12] = system: Escherichia coli; assay: Antibacterial activity against recombinant OM pore producing Escherichia coli assessed as inhibition of bacterial growth; assay type: functional, organism-based
[13] = system: Escherichia coli; assay: Antibacterial activity against Escherichia coli SQ110 incubated for 24 hrs by twofold serial dilution method; assay type: functional; outline: as §1
[14] = system: Pseudomonas aeruginosa; assay: Antibacterial activity against efflux pump lacking/recombinant OM pore producing Pseudomonas aeruginosa assessed as inhibition of bacterial growth; assay type: functional, organism-based
[15] = system: Escherichia coli; assay: Antibacterial activity against Escherichia coli SQ110 DTC G2032A incubated for 24 hrs by twofold serial dilution method; assay type: functional
Outline: (§2)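 E. coli SQDTC (TolC-deficient, single rRNA operon) carrying LZD-resistant 23S rRNA substitutions. Compounds come from 10 mM DMSO stocks and are twofold serially diluted in 96-well plates.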

[16] = system: Escherichia coli; assay: Antibacterial activity against Escherichia coli SQ110 DTC C2610A incubated for 24 hrs by twofold serial dilution method; assay type: functional; outline: as §2
[17] = system: Acinetobacter baumannii; assay: Antibacterial activity against wild type Acinetobacter baumannii assessed as inhibition of bacterial growth; assay type: functional, organism-based
[18] = system: Escherichia coli; assay: Antibacterial activity against efflux pump lacking Escherichia coli assessed as inhibition of bacterial growth; assay type: functional, organism-based
[19] = system: Escherichia coli; assay: Antibacterial activity against wild type Escherichia coli assessed as inhibition of bacterial growth; assay type: functional, organism-based
[20] = system: Acinetobacter baumannii; assay: Antibacterial activity against efflux pump lacking Acinetobacter baumannii assessed as inhibition of bacterial growth; assay type: functional, organism-based
[21] = system: Klebsiella aerogenes; assay: Antibacterial activity against multidrug resistant Klebsiella aerogenes ATCC13048 assessed as inhibition of bacterial growth incubated for 24 hrs in M9-MOPS medium by twofold serial dilution method; assay type: functional
[22] = system: Klebsiella pneumoniae; assay: Antibacterial activity against multidrug resistant Klebsiella pneumoniae ATCC43816 assessed as inhibition of bacterial growth incubated for 24 hrs in M9-MOPS medium by twofold serial dilution method; assay type: functional
[23] = system: Pseudomonas aeruginosa; assay: Antibacterial activity against multidrug resistant Pseudomonas aeruginosa BAA 2108 assessed as inhibition of bacterial growth incubated for 24 hrs in MHI medium by twofold serial dilution method; assay type: functional
[24] = system: Acinetobacter baumannii; assay: Antibacterial activity against multidrug resistant Acinetobacter baumannii Ab5075 assessed as inhibition of bacterial growth incubated for 24 hrs in MHI medium by twofold serial dilution method; assay type: functional
[25] = system: Acinetobacter baumannii; assay: Antibacterial activity against multidrug resistant Acinetobacter baumannii AYE assessed as inhibition of bacterial growth incubated for 24 hrs in M9-MOPS medium by twofold serial dilution method; assay type: functional
[26] = system: Klebsiella pneumoniae; assay: Antibacterial activity against multidrug resistant Klebsiella pneumoniae ATCC43816 assessed as inhibition of bacterial growth incubated for 24 hrs in MHI medium by twofold serial dilution method; assay type: functional
[27] = system: Acinetobacter baumannii; assay: Antibacterial activity against multidrug resistant Acinetobacter baumannii AYE assessed as inhibition of bacterial growth incubated for 24 hrs in MHI medium by twofold serial dilution method; assay type: functional
[28] = system: Klebsiella pneumoniae; assay: Antibacterial activity against multidrug resistant Klebsiella pneumoniae ATCC43816 assessed as inhibition of bacterial growth incubated for 24 hrs in MHI medium by twofold serial dilution method; conditions: ATCC43816, 24 h
[29] = system: Pseudomonas aeruginosa; assay: Antibacterial activity against multidrug resistant Pseudomonas aeruginosa BAA 2108 assessed as inhibition of bacterial growth incubated for 24 hrs in M9-MOPS medium by twofold serial dilution method; assay type: functional
[30] = system: Pseudomonas aeruginosa; assay: Antibacterial activity against multidrug resistant Pseudomonas aeruginosa BAA 2109 assessed as inhibition of bacterial growth incubated for 24 hrs in […] medium by twofold serial dilution method; assay type: functional
[31] = system: Klebsiella pneumoniae; assay: Antibacterial activity against multidrug resistant Klebsiella pneumoniae ATCC13883 assessed as inhibition of bacterial growth incubated for 24 hrs in M9-MOPS medium by twofold serial dilution method; assay type: functional
[32] = system: Klebsiella pneumoniae; assay: Antibacterial activity against multidrug resistant Klebsiella pneumoniae ATCC13883 assessed as inhibition of bacterial growth incubated for 24 hrs in MHI medium by twofold serial dilution method; assay type: functional
[33] = system: Acinetobacter baumannii; assay: Antibacterial activity against multidrug resistant Acinetobacter baumannii Ab5075 assessed as inhibition of bacterial growth incubated for 24 hrs in M9-MOPS medium by twofold serial dilution method; assay type: functional
[34] = system: Pseudomonas aeruginosa; assay: Antibacterial activity against multidrug resistant Pseudomonas aeruginosa BAA 2109 assessed as inhibition of bacterial growth incubated for 24 hrs in MHI medium by twofold serial dilution method; assay type: functional

Row | Compound | IC50 [1] [µM] | MIC [2] [µM] | IC50 [3] [µM] | IC50 [4] [µM] | IC50 [5] [µM] | IC50 [6] [µM] | MIC [7] [µM] | MIC [8] [µM] | IC50 [9] [µM] | MIC [10] [µM] | MIC [11] [µM] | IC50 [12] [µM] | MIC [13] [µM] | IC50 [14] [µM] | MIC [15] [µM] | MIC [16] [µM] | IC50 [17] [µM] | IC50 [18] [µM] | IC50 [19] [µM] | IC50 [20] [µM] | other results
1 | C[n+]1ccc(-c2ccc(N3C[C@H](CO)OC3=O)cc2F)cc1 | > 100 | > 100 | 13.8 | 59.7 | 48.8 | 11 | > 100 | > 100 | 13.8 | > 100 | 50 | 12.3 | 100 | 9.4 | > 100 | 100 | 59.4 | 10 | 13.5 | 23.3 | 
2 | O=C1O[C@@H](CO)CN1c1ccc(-c2cccnc2)c(F)c1 | > 100 | 1.56 (≈ 0.45 µg/mL) | 19 | 75.3 | 4.7 | 3.2 | 12.5 | 6.25 | 4.3 | 25 | 12.5 (≈ 3.6 µg/mL) | 14.5 | > 100 | 6 | 50 (≈ 14.4 µg/mL) | 25 (≈ 7.21 µg/mL) | 19 | 2.8 | > 100 | 4.3 | MIC [21]: 200 µM (≈ 57.7 µg/mL); MIC [22]: > 200 µM; MIC [23]: > 200 µM; MIC [24]: > 200 µM; MIC [25]: 100 µM (≈ 28.8 µg/mL); MIC [26]: > 200 µM; MIC [27]: > 200 µM; MIC [28]: > 200 µM; MIC [29]: > 200 µM; MIC [30]: > 200 µM; MIC [31]: 200 µM (≈ 57.7 µg/mL); MIC [32]: > 200 µM; MIC [33]: 100 µM (≈ 28.8 µg/mL); MIC [34]: > 200 µM
3 | O=C1O[C@@H](CO)CN1c1ccc(-c2ccc(CO)cc2)c(F)c1 | > 100 | 1.56 (≈ 0.495 µg/mL) | 5.7 | > 100 | 5.3 | 3.7 | 12.5 | 6.25 | 4.6 | 25 | 12.5 (≈ 3.97 µg/mL) | 17.6 | > 100 | 5.5 | 50 (≈ 15.9 µg/mL) | 25 (≈ 7.93 µg/mL) | 45.3 | 3.9 | 67.9 | 4.4 | 
4 | O=C1O[C@@H](CO)CN1c1ccc(-c2ccc(OC(F)(F)F)cc2)c(F)c1 | > 100 | 6.25 (≈ 2.32 µg/mL) | 25.6 | > 100 | 18.6 | 18.8 | 25 | > 100 | 6.4 | > 100 | 100 (≈ 37.1 µg/mL) | 76.9 | > 100 | 3.1 | > 100 | > 100 | > 100 | 17.2 | > 100 | 16.3 | 
5 | O=C1O[C@@H](CO)CN1c1ccc(-c2ccc(C(F)(F)F)cc2)c(F)c1 | > 100 | 3.12 (≈ 1.11 µg/mL) | 41.1 | > 100 | 8 | 2.9 | 6.25 | > 100 | 3.9 | > 100 | 25 (≈ 8.88 µg/mL) | 35.3 | 100 (≈ 35.5 µg/mL) | 1.4 | > 100 | > 100 | > 100 | 4.1 | 88.8 | 8 | 
6 | C[n+]1cccc(-c2ccc(-c3ccc(N4C[C@H](CO)OC4=O)cc3F)cc2)c1 | > 100 | 12.5 | 13.9 | 28.1 | 29.7 | 2.1 | 25 | 25 | 12.6 | 25 | 12.5 | 7.8 | > 100 | 18.1 | 50 | 25 | > 100 | 1.2 | 98.4 | 29.7 | 
